From ChEMBL document CHEMBL1131139, “Synthesis and antibacterial activity of ketolides (6-O-methyl-3-oxoerythromycin derivatives): a new class of antibacterials highly potent against macrolide-resistant and -susceptible respiratory pathogens” (1998)
In brackets after ≈: the same amount, converted by molar mass.

Assays:
Assay type in all cases: functional
Enterococcus [1] = assay: In vitro inhibitory activity against enterococci EryRc (13)
Enterococcus [2] = assay: In vitro inhibitory activity against enterococci EryRi (19)
Escherichia coli = assay: In vitro inhibitory activity against Escherichia coli (250 UC5)
Summary of the method: (§1)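 Two-fold agar dilution on Mueller-Hinton agar (pH 7.4). Inoculum from overnight plate cultures suspended in Mueller-Hinton broth, adjusted to 10^9 CFU/mL, diluted 1:200 and spotted by multipoint inoculator at about 10^4 CFU/spot. Plates incubated 37 °C for 20 h. MIC taken as lowest concentration with no visible growth.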

Haemophilus influenzae [3] = assay: In vitro inhibitory activity against Haemophilus influenzae (351CB12); summary of the method: as §1
Haemophilus influenzae [4] = assay: In vitro inhibitory activity against Haemophilus influenzae (351HT3); summary of the method: as §1
Haemophilus [5] = assay: In vitro inhibitory activity against Haemophilus AmpR (37)
Haemophilus [6] = assay: In vitro inhibitory activity against Haemophilus AmpS (43)
Mus musculus [7] = assay: In Vivo evaluation for its effective dose against Haemophilus influenzae (351RD7 AmpR beta (+))
Summary of the method: (§2)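 Male Charles River CD1 mice, 20-22 g, 10 per dose group, infected intraperitoneally with 0.5 mL diluted overnight broth culture (physiological buffer or 5% hog mucine) at 10-100 times the minimal lethal dose. Compound suspended in carboxymethylcellulose, 0.5 mL given orally immediately and 4 h postinfection. Survival followed 8-10 days; ED50 (unitary dose protecting 50% from death) by Litchfield-Wilcoxon probit method.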

Mus musculus [8] = assay: In Vivo evaluation for its effective dose against Haemophilus influenzae (351GR1); summary of the method: as §2
Mus musculus [9] = assay: In Vivo evaluation for its effective dose against Haemophilus influenzae (351TO19 AmpR beta (-)); summary of the method: as §2
Mus musculus [10] = assay: In Vivo evaluation for its effective dose against Staphylococcus aureus (011GO25 EryRi.; summary of the method: as §2
Mus musculus [11] = assay: In Vivo evaluation for its effective dose against Staphylococcus aureus (011UC4).; summary of the method: as §2
Mus musculus [12] = assay: In Vivo evaluation for its effective dose against Streptococcus pneumoniae (030Cr29 EryRc); summary of the method: as §2
Mus musculus [13] = assay: In Vivo evaluation for its effective dose against Streptococcus pneumoniae (030MV2 EryRc); summary of the method: as §2
Mus musculus [14] = assay: In Vivo evaluation for its effective dose against Streptococcus pneumoniae (030RO1 EryRi); summary of the method: as §2
Mus musculus [15] = assay: In Vivo evaluation for its effective dose against Streptococcus pneumoniae (030SJ1 EryRc); summary of the method: as §2
Mus musculus [16] = assay: In Vivo evaluation for its effective dose against Streptococcus pneumoniae (030SJ6 EryRc); summary of the method: as §2
Mus musculus [17] = assay: In Vivo evaluation for its effective dose against Streptococcus pneumoniae (032UC1); summary of the method: as §2
Mus musculus [18] = assay: In Vivo evaluation for its effective dose against Streptococcus pyogenes (02A1UC1); summary of the method: as §2
[19] = In vitro inhibitory activity against Pneumococci EryRc (34)
[20] = In vitro inhibitory activity against Pneumococci PenR (65)
[21] = system: Staphylococcus epidermidis; assay: In vitro inhibitory activity against Staphylococcus epidermidis (EryRi 012GO11i); summary of the method: as §1
Streptococcus sp. [22] = assay: In vitro inhibitory activity against Streptococci EryR (27)
Streptococcus sp. [23] = assay: In vitro inhibitory activity against Streptococci EryRi (98)
Staphylococcus sp. [24] = assay: In vitro inhibitory activity against Staphylococci EryRc (23)
Staphylococcus sp. [25] = assay: In vitro inhibitory activity against Staphylococci EryRi (65)
Staphylococcus aureus [26] = assay: In vitro inhibitory activity against Staphylococcus aureus (011UC4); summary of the method: as §1
Staphylococcus aureus [27] = assay: In vitro inhibitory activity against Staphylococcus aureus (EryRi 011GO25i); summary of the method: as §1
Streptococcus pneumoniae [28] = assay: In vitro inhibitory activity against Streptococcus pneumoniae (032UC1); summary of the method: as §1
Streptococcus pneumoniae [29] = assay: In vitro inhibitory activity against Streptococcus pneumoniae (EryRc 030SJ1); summary of the method: as §1
Streptococcus pneumoniae [30] = assay: In vitro inhibitory activity against Streptococcus pneumoniae (EryRi 030SJ5i); summary of the method: as §1
Streptococcus pyogenes = assay: In vitro inhibitory activity against Streptococcus pyogenes (02A1UC1); summary of the method: as §1
Staphylococcus aureus [31] = assay: In vitro inhibitory activity against Staphylococcus aureus (EryRc 011CB20); summary of the method: as §1
Staphylococcus sp. [32] = assay: In vitro inhibitory activity against Staphylococci Staphylococci EryRc (23)

## CC[C@H]1OC(=O)[C@H](C)[C@@H](O[C@H]2C[C@@](C)(OC)[C@@H](O)[C@H](C)O2)[C@H](C)[C@@H](O[C@@H]2O[C@H](C)C[C@H](N(C)C)[C@H]2O)[C@](C)(O)C[C@@H](C)C(=O)[C@H](C)[C@@H](O)[C@]1(C)O [ERYTHROMYCIN]
Enterococcus [1]
  MIC50: 40 µg/mL (≈ 54.5 µM)
  MIC90: 40 µg/mL (≈ 54.5 µM)
Enterococcus [2]
  MIC50: 2.5 µg/mL (≈ 3.41 µM)
  MIC90: 10 µg/mL (≈ 13.6 µM)
Escherichia coli
  MIC: 40 µg/mL (≈ 54.5 µM)
Haemophilus influenzae [3]
  MIC: 2.5 µg/mL (≈ 3.41 µM)
Haemophilus influenzae [4]
  MIC: 2.5 µg/mL (≈ 3.41 µM)
Haemophilus [5]
  MIC50: 1.2 µg/mL (≈ 1.64 µM)
  MIC90: 10 µg/mL (≈ 13.6 µM)
Haemophilus [6]
  MIC50: 1.2 µg/mL (≈ 1.64 µM)
  MIC90: 5 µg/mL (≈ 6.81 µM)
Mus musculus [7]
  ED50: 326 mg/kg
Mus musculus [8]
  ED50: 346 mg/kg
Mus musculus [9]
  ED50: 442 mg/kg
Mus musculus [10]
  ED50: > 100 mg/kg
Mus musculus [11]
  ED50: 57 mg/kg
Mus musculus [12]
  ED50: > 100 mg/kg
Mus musculus [13]
  ED50: > 100 mg/kg
Mus musculus [14]
  ED50: > 100 mg/kg
Mus musculus [15]
  ED50: > 100 mg/kg
Mus musculus [16]
  ED50: > 100 mg/kg
Mus musculus [17]
  ED50: 18.3 mg/kg
Mus musculus [18]
  ED50: 300 mg/kg
[19]
  MIC50: 40 µg/mL (≈ 54.5 µM)
  MIC90: 40 µg/mL (≈ 54.5 µM)
[20]
  MIC50: 0.6 µg/mL (≈ 0.818 µM)
  MIC90: 40 µg/mL (≈ 54.5 µM)
[21]
  MIC: 40 µg/mL (≈ 54.5 µM)
Streptococcus sp. [22]
  MIC50: 5 µg/mL (≈ 6.81 µM)
  MIC90: 40 µg/mL (≈ 54.5 µM)
Streptococcus sp. [23]
  MIC50: 20 µg/mL (≈ 27.3 µM)
  MIC90: 40 µg/mL (≈ 54.5 µM)
Staphylococcus sp. [24]
  MIC50: 40 µg/mL (≈ 54.5 µM)
  MIC90: 40 µg/mL (≈ 54.5 µM)
Staphylococcus sp. [25]
  MIC50: 40 µg/mL (≈ 54.5 µM)
  MIC90: 40 µg/mL (≈ 54.5 µM)
Staphylococcus aureus [26]
  MIC: 0.3 µg/mL (≈ 0.409 µM)
Staphylococcus aureus [27]
  MIC: 40 µg/mL (≈ 54.5 µM)
Streptococcus pneumoniae [28]
  MIC: 0.08 µg/mL (≈ 0.109 µM)
Streptococcus pneumoniae [29]
  MIC: 40 µg/mL (≈ 54.5 µM)
Streptococcus pneumoniae [30]
  MIC: 40 µg/mL (≈ 54.5 µM)
Streptococcus pyogenes
  MIC: 0.08 µg/mL (≈ 0.109 µM)
Staphylococcus aureus [31]
  MIC: 40 µg/mL (≈ 54.5 µM)

## CO[C@@H]1[C@@H](OC2OC(C)C(OC3CC(C)(O)C(OC(=O)CC(C)C)C(C)O3)C(N(C)C)C2O)[C@@H](CC=O)C[C@@H](C)[C@@H](O)/C=C/C=C/C[C@@H](C)OC(=O)C[C@H]1OC(C)=O (some centres undefined)
Enterococcus [1]
  MIC50: 40 µg/mL (≈ 48.3 µM)
  MIC90: 40 µg/mL (≈ 48.3 µM)
Enterococcus [2]
  MIC50: 1.2 µg/mL (≈ 1.45 µM)
  MIC90: 1.2 µg/mL (≈ 1.45 µM)
Haemophilus [5]
  MIC50: 5 µg/mL (≈ 6.04 µM)
  MIC90: 20 µg/mL (≈ 24.2 µM)
Haemophilus [6]
  MIC50: 5 µg/mL (≈ 6.04 µM)
  MIC90: 20 µg/mL (≈ 24.2 µM)
Mus musculus [10]
  ED50: > 100 mg/kg
Mus musculus [12]
  ED50: > 100 mg/kg
Mus musculus [13]
  ED50: > 100 mg/kg
Mus musculus [14]
  ED50: > 100 mg/kg
Mus musculus [15]
  ED50: > 100 mg/kg
Mus musculus [16]
  ED50: > 100 mg/kg
[19]
  MIC50: 20 µg/mL (≈ 24.2 µM)
  MIC90: 40 µg/mL (≈ 48.3 µM)
[20]
  MIC50: 0.3 µg/mL (≈ 0.362 µM)
  MIC90: 40 µg/mL (≈ 48.3 µM)
Streptococcus sp. [22]
  MIC50: 5 µg/mL (≈ 6.04 µM)
  MIC90: 40 µg/mL (≈ 48.3 µM)
Streptococcus sp. [23]
  MIC50: 5 µg/mL (≈ 6.04 µM)
  MIC90: 40 µg/mL (≈ 48.3 µM)
Staphylococcus sp. [25]
  MIC50: 1.2 µg/mL (≈ 1.45 µM)
  MIC90: 2.5 µg/mL (≈ 3.02 µM)
Staphylococcus sp. [32]
  MIC50: 40 µg/mL (≈ 48.3 µM)
  MIC90: 40 µg/mL (≈ 48.3 µM)
